Results published in ChEMBL document CHEMBL1158524, “Synthesis and SAR of novel imidazoles as potent and selective cannabinoid CB2 receptor antagonists with high binding efficiencies” (Bioorg Med Chem Lett, 2010).

What was measured:
Cannabinoid receptor 1 = Cannabinoid receptor 1 (Homo sapiens, UniProt P21554); assay: Displacement of [3H]CP-55940 from human CB1 receptor expressed in CHO cells; format: cell-based
Summary of the method: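 CHO cells stably transfected with human CB1 receptor. Values are the mean of at least three independent experiments.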

Cannabinoid receptor 2 [1] = target: T1, Cannabinoid receptor 2 (Homo sapiens, UniProt P34972); assay: Inverse agonist activity at human CB2 receptor assessed as stimulation of cAMP accumulation after 20 mins
T1 sequence (P34972 whole entry): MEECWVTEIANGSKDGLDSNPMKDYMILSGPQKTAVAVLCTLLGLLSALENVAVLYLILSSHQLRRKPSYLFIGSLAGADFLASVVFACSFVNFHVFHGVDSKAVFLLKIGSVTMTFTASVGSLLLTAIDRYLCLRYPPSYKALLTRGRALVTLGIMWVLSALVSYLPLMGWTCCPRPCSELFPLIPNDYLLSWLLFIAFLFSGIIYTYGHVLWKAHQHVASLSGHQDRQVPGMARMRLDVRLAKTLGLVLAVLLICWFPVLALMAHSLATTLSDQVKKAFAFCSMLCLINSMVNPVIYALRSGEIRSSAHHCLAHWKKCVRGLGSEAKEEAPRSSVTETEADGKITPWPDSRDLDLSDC

Homo sapiens = organism: Homo sapiens; assay: Selectivity ratio of Ki for human CB1 to Ki for human CB2
Cannabinoid receptor 2 [2] = target: T1, Cannabinoid receptor 2; assay: Displacement of [3H]CP-55940 from human CB2 receptor expressed in CHO cells; format: cell-based
Summary of the method: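 CHO cells stably transfected with human CB2 receptor. Values are the mean of at least three independent experiments.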

Cannabinoid receptor 2 [3] = target: T1, Cannabinoid receptor 2; assay: Antagonist activity at human CB2 receptor assessed as inhibition of forskolin-stimulated cAMP accumulation in presence of JWH133; format: functional; settings: read-out: pA2 (converted)
Summary of the method: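 Human CB2 cAMP accumulation assay measuring dose-dependent antagonism of the CB2-selective agonist JWH133, expressed as pA2 ± error. Incubation was 20 min, or 4 h for some compounds. Based on at least three independent experiments.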

Cannabinoid receptor 2 [4] = target: T1, Cannabinoid receptor 2; assay: Inverse agonist activity at human CB2 receptor assessed as inhibition of forskolin-stimulated cAMP accumulation after 4 hrs; format: functional
Summary of the method: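 Functional human CB2 cAMP accumulation assay with the incubation extended to 4 h. Inverse agonism read out as pEC50. Values are the mean of at least three independent experiments.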

Sequence of Cannabinoid receptor 1 (P21554 whole entry): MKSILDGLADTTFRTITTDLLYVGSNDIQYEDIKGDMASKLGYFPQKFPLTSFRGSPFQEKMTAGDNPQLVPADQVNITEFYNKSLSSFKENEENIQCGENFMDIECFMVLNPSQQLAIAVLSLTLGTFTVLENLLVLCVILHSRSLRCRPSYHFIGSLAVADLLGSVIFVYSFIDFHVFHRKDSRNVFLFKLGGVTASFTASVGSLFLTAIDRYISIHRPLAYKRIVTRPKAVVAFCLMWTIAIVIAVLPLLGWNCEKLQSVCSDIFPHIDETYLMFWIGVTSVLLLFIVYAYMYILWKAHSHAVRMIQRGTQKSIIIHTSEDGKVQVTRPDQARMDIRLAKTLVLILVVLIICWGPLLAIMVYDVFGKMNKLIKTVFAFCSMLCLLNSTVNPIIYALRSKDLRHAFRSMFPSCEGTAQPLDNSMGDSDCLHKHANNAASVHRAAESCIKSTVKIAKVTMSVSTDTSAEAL

Compound | Ki (Cannabinoid receptor 1) [µM] | EC50 (Cannabinoid receptor 2 [1]) [nM] | Ratio (Homo sapiens) | Ki (Cannabinoid receptor 2 [2]) [nM] | Kb (Cannabinoid receptor 2 [3]) [nM] | EC50 (Cannabinoid receptor 2 [4]) [nM]
CCCCCOc1c(OC)ccc2cc(C(=O)NCc3ccc4c(c3)OCO4)c(=O)[nH]c12 | 3.92 |  |  |  |  | 
Cc1nc(C(=O)NC23CC4CC(CC(C4)C2)C3)c(Cl)n1-c1ccccc1 | > 10 | 63.1 | > 420 | 23.8 |  | 
Cc1nc(C(=O)NC2C3CC4CC(C3)CC2C4)c(C)n1-c1ccccc1 (stereo not drawn) | 3.01 | 6.31 | 218 | 13.8 |  | 
Cc1nc(C(=O)NC23CC4CC(CC(C4)C2)C3)c(C)n1C1CCCCC1 | > 10 | 126 | > 500 | 20 |  | 
O=C(NC12CC3CC(CC(C3)C1)C2)c1nc(Cl)n(-c2ccccc2)c1Cl | > 1 | 79.4 | > 20 | 50 | 7.94 | 
CCCCc1c(C(=O)NC23CC4CC(CC(C4)C2)C3)nc(C)n1-c1ccccc1 | 2 | 5.01 | > 102 | 9.8 |  | 
CSc1c(C(=O)NC23CC4CC(CC(C4)C2)C3)nc(C)n1-c1ccccc1 | > 10 | 6.31 | > 1000 | 10 |  | 
C[C@H](NS(C)(=O)=O)c1ccc(S(=O)(=O)c2ccc(Cl)cc2S(=O)(=O)c2ccccc2F)cc1 | 3.54 | 7.94 | 4420 | 0.8 | 1 | 5.01
Cc1nc(C(=O)NC23CC4CC(CC(C4)C2)C3)c(Br)n1-c1ccccc1 | > 10 |  | > 1190 | 8.4 |  | 
CCc1nc(C(=O)NC23CC4CC(CC(C4)C2)C3)cn1-c1ccccc1 | > 1 | 12.6 | > 79 | 12.7 |  | 6.31
Cc1c(C(=O)NC[C@H]2C[C@@H]3C[C@H](C2)C3(C)C)ncn1-c1ccccc1 | > 10 | 158 | > 57 | 175 |  | 
CCc1c(C(=O)NC23CC4CC(CC(C4)C2)C3)nc(C)n1-c1ccccc1 | > 10 | 20 | > 9710 | 1.03 | 1 | 0.251
Cc1nc(C(=O)NCc2ccccc2C(F)(F)F)c(C)n1-c1ccccc1 | 1.42 | 0.2 | 406 | 3.5 |  | 
CCc1nc(C(=O)NC23CC4CC(CC(C4)C2)C3)c(C)n1-c1ccccc1 | 4.15 | 1.58 | 2600 | 1.6 | 5.01 | 
Cc1nc(C(=O)NC[C@H]2C[C@@H]3C[C@H](C2)C3(C)C)c(C)n1-c1ccccc1 | 3.99 | 31.6 | 200 | 20 |  | 
Cc1nc(C(=O)NC23CC4CC(CC(C4)C2)C3)c(C)n1-c1ccccc1 | 4.89 | 0.794 | 1810 | 2.7 | 1.58 | 0.794
Cc1nc(C(=O)NC2C3CC4CC(C3)C2C4)c(C)n1-c1ccccc1 (stereo not drawn) | 5.44 | 7.94 | 561 | 9.7 |  | 
